Most compounds without a hit are left out; they make up all but 0.65% or so of the library.
HePTP inhibitor: inhibitors of human HePTP phosphatase, primary screen, biochemical, absorbance, leukemia target; recombinant HePTP phosphatase activity, OD absorbance; Tyrosine-protein phosphatase non-receptor type 7 (Homo sapiens), P35236; inhibition, % at 20 µM; 0.64% of 110,000 active; in the data active means inhibition above about 50%
TNAP act DEA: human TNAP enzyme activators, primary screen, biochemical, luminescent, intermediate phosphate acceptor level; purified TNAP, CDP-star luminescence, 100 mM DEA, 30 min; active compounds read high; scale: 0 levamisole-inhibited, 1 vehicle-only enzyme; activation factor at 20 µM; 64,000 tested, under 10 active; AID 813, 2007;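 active means activation factor of at least 2 at 20 µM, relative to controls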
Target sequence (P05186 whole entry, looked up): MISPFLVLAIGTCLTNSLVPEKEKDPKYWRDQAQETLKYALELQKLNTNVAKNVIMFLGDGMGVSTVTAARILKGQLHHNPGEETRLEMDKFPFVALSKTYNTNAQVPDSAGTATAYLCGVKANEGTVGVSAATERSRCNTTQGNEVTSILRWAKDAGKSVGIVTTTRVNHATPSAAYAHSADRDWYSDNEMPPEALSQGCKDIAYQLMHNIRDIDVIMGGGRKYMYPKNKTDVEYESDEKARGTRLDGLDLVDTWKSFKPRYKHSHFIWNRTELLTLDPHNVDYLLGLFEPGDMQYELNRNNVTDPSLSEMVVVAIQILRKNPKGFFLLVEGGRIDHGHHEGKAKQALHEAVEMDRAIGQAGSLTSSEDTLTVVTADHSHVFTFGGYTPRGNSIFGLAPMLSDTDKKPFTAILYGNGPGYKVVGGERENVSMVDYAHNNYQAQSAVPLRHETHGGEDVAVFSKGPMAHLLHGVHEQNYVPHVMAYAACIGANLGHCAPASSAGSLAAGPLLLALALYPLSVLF
AP ELISA ortho: alternative complement pathway inhibitors, primary screen, biochemical, ELISA, human serum, orthogonally pooled compounds | LPS-coated ELISA, C3 deposition; tested in compound mixtures | inhibition, % at 5 µM | 0.08% of 62,000 active | AID 1235, 2008;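 active means inhibition above 30% in each of the two pooled mixtures holding the compound, so the lower value exceeds 30%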
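Test system – human serum alternative complement pathway, C3 deposition on LPS-coated wells · Buffer or medium – diluted human serum in Mg2+-EGTA GVB++ · Compound dosing – 5 µM each compound, pools of ten, 50 µM per pool · Schedule – 1 h serum-compound exposure at 37 °C · Measured by – Anti-C3 ELISA, OD 450 nm · Read-out basis – percent inhibition of C3 deposition onto LPS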
Numbers stand for hits; 0 = inactive; - = no result shown.

SMILES | HePTP inhibitor | TNAP act DEA | AP ELISA ortho
CN(C)Cc1c(O)c[n+]([O-])c2ccccc12 | 102.9 | - | -
COc1ccccc1-c1coc2c(CN(CC(C)C)CC(C)C)c(O)ccc2c1=O | 0 | - | -
COc1cc(C(=S)N2CCOCC2)cc(I)c1O | 0 | - | -
C=CCN1C(=O)/C(=C\c2ccc(OC)c(OC)c2OC)C(=O)NC1=S | 0 | - | -
Cc1ccc(NC(=O)COc2ccccc2)c([N+](=O)[O-])c1 | 0 | - | -
COc1cc(S(=O)(=O)N2CCOCC2)ccc1NC(=O)CSc1nnc(N)s1 | 0 | 0 | 33
COC(=O)c1sc(NC(=O)c2sc3cc(C)ccc3c2Cl)c(C#N)c1C | 103 | - | -
O=C(NC(NC(=S)Nc1ccccc1)C(Cl)(Cl)Cl)c1ccccc1F (centres undefined) | 0 | - | -
O=C(Nc1ccc2oc(-c3ccccc3F)nc2c1)c1cccc([N+](=O)[O-])c1 | 99.2 | - | -
C/C(CC(=O)NC12CC3CC(CC(C3)C1)C2)=N\NC(=O)c1ccccc1Cl | 0 | - | -
O=C1Nc2ccccc2C1=Cc1nc2ccccc2c(=O)n1-c1ccccc1[N+](=O)[O-] | 0 | - | -
O=C(NCc1ccccc1Cl)C(=O)NC1CC1 | 0 | - | -
CCOc1ccc(N2C(=O)CC(NCc3ccc(Cl)cc3Cl)C2=O)cc1 (centres undefined) | 104.3 | - | -
O=C(Nc1ccccc1C(=O)O)c1cccc(N2C(=O)c3ccccc3C2=O)c1 | 0 | - | -
O=C1NN(c2ccc(Cl)cc2)C(=O)/C1=C\c1ccc(-c2cccc(C(=O)O)c2)o1 | 102.9 | - | -
Cc1cccc(-c2cc(C(=O)O)c3ccccc3n2)c1 | 0 | - | -
Cc1ccc(Cl)cc1NC(=O)C1CC(=O)N(c2cccc([N+](=O)[O-])c2)C1 (centres undefined) | 0 | - | -
O=C1N=c2ccccc2=C1c1sc(=O)n(-c2cccc(O)c2)c1O | 0 | - | -
CC1(C)CC(NC(=O)c2cccc(Cl)c2)CC(C)(C)N1 | 102 | - | -
CCc1cccc(NC(=O)CCc2ccccc2)c1 | 0 | - | -
O=C1NC(=O)N(c2ccccc2)C(=O)/C1=C\c1ccc(-c2cccc(C(=O)O)c2)o1 | 0 | - | -
COc1ccc(/C=C2/C(=O)NN(c3ccc(C)cc3)C2=O)cc1Br | 0 | - | -
O=C(N/N=C/c1c(Br)cc(Br)c(O)c1Br)c1ccccc1[N+](=O)[O-] | 0 | - | -
O=C(COc1nc2ccccc2s1)N1c2ccccc2CCc2ccccc21 | 0 | - | -
Cc1ccc(CN2CCN(/N=C/C=C\c3ccco3)CC2)cc1 | 102.8 | - | -
SMILES | HePTP inhibitor | TNAP act DEA | AP ELISA ortho
COC(=O)c1cc(NC(=O)c2sc3cc(C)ccc3c2Cl)cc(C(=O)OC)c1 | 0 | - | -
C=CCc1cccc(/C=N/NC(=O)c2cc(-c3ccc4ccccc4c3)n[nH]2)c1O | 0 | - | -
O=C(NC(Nc1ccc(Br)cc1)C(=O)c1ccccc1)c1ccco1 (centres undefined) | 0 | - | -
O=C(Nc1ccc(Nc2ccccc2)cc1)c1ccccc1I | 0 | - | -
O=C(N/N=C/c1cc(Br)cc(I)c1O)c1cccc([N+](=O)[O-])c1 | 0 | - | -
CC(=O)N/N=C/c1cc(C)n(-c2cccc(Cl)c2Cl)c1C | 0 | - | -
CC1=C(C#N)c2nc(N)c(C#N)c(C)c2/C1=C\c1ccc(-c2cccc([N+](=O)[O-])c2)o1 | 0 | - | -
COC(=O)C1=C(C)NC(=O)/C1=C\c1ccc(Br)cc1 | 67 | - | -
C=CCN1C(=O)/C(=C\c2ccc(-c3ccc([N+](=O)[O-])cc3Cl)o2)C(=O)NC1=S | 0 | - | -
O=C1OC(/C=C/c2ccccc2)=NC/1=C/c1ccccc1 | 0 | - | -
COc1ccc(-c2cc(C(=O)Nc3ncccc3Cl)c3ccccc3n2)cc1OC | 0 | - | -
Cc1ccc(C2([N+](=O)[O-])C(=O)c3ccccc3C2=O)cc1 | 0 | - | -
CC(C)(C)c1cc(CCC(=O)NNC(=O)c2ccccc2)cc(C(C)(C)C)c1O | 56 | - | -
Cc1ccc(C(=O)N2c3ccccc3-c3c(ssc3=S)C2(C)C)cc1 | 0 | - | -
O=C1NC(=S)N(c2cccc(Cl)c2)C(=O)/C1=C\c1ccc(N2CCCC2)cc1 | 0 | - | -
COc1ccc(-c2c(C)n([O-])c3c([n+]2=O)CCC3)cc1 | 104.2 | - | -
O=C(Nc1ccc(Br)cc1C(=O)O)c1ccc2c(c1)C(=O)N(C1CCCCC1)C2=O | 0 | - | -
O=C(NCc1ccc(Cl)cc1Cl)C(=O)NC1CCCC1 | 61 | - | -
CCc1cc(=O)oc2cc(OCc3ccc(Cl)cc3)ccc12 | 0 | - | -
COC(=O)C1=C(C)NC(=O)/C1=C\c1ccc(OC)cc1 | 0 | - | -
CC(=O)Nc1c(C)ccc2c1C(C)CC21CCCC1 (centres undefined) | 104.2 | - | -
Cc1ccc(C)n1-c1ccc(SCC(=O)O)cc1 | 102.7 | - | -
Cc1ccc(N=C2NC(=O)/C(=C/c3cccc(O)c3)S2)cc1Cl | 60 | - | -

Compound activity: PubChem, several laboratories
